Calls of active or inactive are those of the source.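 How the source made its calls, unless noted: active means NADPH fluorescence slope more negative than the mean of all samples by about 3 SD, 99.7% confidence; inactive means the rest.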
Columns and labels:
[1] = inhibitors of TNFa-induced NFkB p65 translocation, primary screen, imaging, HUVEC, MLSMR starter and 10KST1 sets (AID 438;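 active means inhibition above 20% together with a positive visual image hit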;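 further: compound added about 3h40 before a 20 min TNFalpha stimulation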;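 on inhibition: signal is the nuclear over cytoplasmic p65 intensity ratio per well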); conditions: HUVEC TNFa-induced p65 nuclear translocation; cell count: measured here: nuclei count (cytotoxicity indicator), at 2.08 µM; inhibition: at 2 µM, stronger effect = higher value, 0% TNFa-plus-vehicle, 100% no-TNFa wells
[2] = endothelial E-selectin expression blockers – imaging, HUVEC, immunofluorescence, MLSMR starter and 10KST1 sets, primary screen (AID 487;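 active means visually confirmed hit in the image check and inhibition above 20%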;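 on inhibition: signal is fraction of cell area covered by stained E-selectin grains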;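 on nuclei count: 100% = median nuclei count of all wells on the same plate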); conditions: HUVEC TNFalpha-induced E-selectin immunofluorescence imaging, at 2 µM; inhibition: stronger effect = higher value; nuclei count: measured here: cell number, toxicity
[3] = Primary imaging screen for DUSP6 inhibitors that restore phospho-Erk in transfected HeLa cells, chemical complementation (AID 609;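 active means compounds giving at least 50% inhibition in the cell-based MKP-3 phosphatase rescue imaging test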;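 on inhibition: phospho-Erk level distribution per well compared with pooled transfected vehicle control wells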); conditions: HeLa MKP-3 transfected, phospho-Erk imaging KS statistic, at 10 µM, cells stimulated with TPA for 15 min
[4] = biological target: Dual specificity protein phosphatase 6 (Homo sapiens) (UniProt Q16828); experiment: as above; conditions: HeLa MKP-3 transfected, phospho-Erk imaging KS statistic; at 10 µM; stronger effect = higher value; cells stimulated with TPA for 15 min
Sequence of Dual specificity protein phosphatase 6 (Homo sapiens) (Q16828 whole entry, looked up): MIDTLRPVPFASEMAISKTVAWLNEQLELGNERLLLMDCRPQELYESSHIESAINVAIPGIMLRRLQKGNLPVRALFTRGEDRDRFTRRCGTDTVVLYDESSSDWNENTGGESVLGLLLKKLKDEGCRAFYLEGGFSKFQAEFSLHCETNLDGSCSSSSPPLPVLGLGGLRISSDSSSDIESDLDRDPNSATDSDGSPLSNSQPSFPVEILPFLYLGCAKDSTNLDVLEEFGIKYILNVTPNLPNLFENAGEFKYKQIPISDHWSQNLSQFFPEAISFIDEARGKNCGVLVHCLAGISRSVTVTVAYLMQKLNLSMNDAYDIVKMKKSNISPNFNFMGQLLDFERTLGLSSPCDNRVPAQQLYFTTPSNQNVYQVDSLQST

[5] = biological target: Voltage-gated potassium channel subunit beta-2 (Rattus norvegicus) (UniProt P62483); experiment: inhibitors of rat Kvbeta2 reductase activity – biochemical, NADPH fluorescence, primary screen (AID 622;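 active means fluorescence slope higher than the sample average by over 3 SD, cut at about -0.22 in these data, passing the limit was not always enough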;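 further: slope of raw intensity against log time taken from 70 to 1610 s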); conditions: recombinant KvBeta, 4-cyanobenzaldehyde reduction, at 10 µM, stronger effect = higher value
Sequence of Voltage-gated potassium channel subunit beta-2 (Rattus norvegicus) (P62483 whole entry, looked up): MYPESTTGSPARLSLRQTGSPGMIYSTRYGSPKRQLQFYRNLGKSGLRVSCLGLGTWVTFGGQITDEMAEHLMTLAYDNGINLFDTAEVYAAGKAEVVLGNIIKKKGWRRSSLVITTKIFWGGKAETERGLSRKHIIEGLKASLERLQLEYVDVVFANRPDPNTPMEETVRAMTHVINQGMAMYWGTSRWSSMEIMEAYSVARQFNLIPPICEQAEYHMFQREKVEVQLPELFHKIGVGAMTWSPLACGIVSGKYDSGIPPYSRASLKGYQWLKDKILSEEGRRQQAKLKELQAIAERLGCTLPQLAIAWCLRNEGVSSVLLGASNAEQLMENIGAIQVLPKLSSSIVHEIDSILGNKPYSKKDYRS

[6] = biological target: Voltage-gated potassium channel subunit beta-2 (Rattus norvegicus) (UniProt P62483); experiment: enhancers of rat Kvbeta2 NADPH turnover – biochemical, NADPH fluorescence, primary screen (AID 623); conditions: Recombinant KvBeta, NADPH fluorescence decrease slope, 10 min; at 10 µM; stronger effect = lower value;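 further: fluorescence intensity change per second fitted from 20 to 320 s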
[7] = biological target: Muscarinic acetylcholine receptor M4 (Homo sapiens) (UniProt P08173); experiment: M4-linked GIRK flux change, two-sided – cell-based, HEK293 M4/GIRK, thallium flux, BTC-AM, M4 allosteric agonist project, primary screen (AID 625;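 active means fluorescence slope after compound addition differing from the mean of all tested samples at 99.7% confidence, mostly higher but some lower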;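 further: thallium influx through GIRK channels coupled to M4 in HEK293 cells with BTC-AM dye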); conditions: at 10 µM, actives lie on both sides
Sequence of Muscarinic acetylcholine receptor M4 (Homo sapiens) (P08173 whole entry, looked up): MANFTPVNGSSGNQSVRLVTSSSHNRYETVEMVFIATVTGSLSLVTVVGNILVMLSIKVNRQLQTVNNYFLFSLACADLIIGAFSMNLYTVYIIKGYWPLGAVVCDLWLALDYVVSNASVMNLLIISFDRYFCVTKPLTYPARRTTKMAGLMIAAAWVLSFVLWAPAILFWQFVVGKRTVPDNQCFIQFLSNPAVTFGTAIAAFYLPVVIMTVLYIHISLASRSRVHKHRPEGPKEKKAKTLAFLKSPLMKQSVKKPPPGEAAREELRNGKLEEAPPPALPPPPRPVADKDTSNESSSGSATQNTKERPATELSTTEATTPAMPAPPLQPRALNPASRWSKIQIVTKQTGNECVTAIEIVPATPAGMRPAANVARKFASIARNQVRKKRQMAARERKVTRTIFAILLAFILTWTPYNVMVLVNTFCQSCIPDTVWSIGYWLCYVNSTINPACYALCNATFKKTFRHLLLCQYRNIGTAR
In short: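 Assay system: HEK293 cells with M4 receptor and GIRK channels / Controls: carbachol and DMSO controls / Schedule: 1 h dye loading, 2 min kinetic read / Technique: kinetic fluorescence with BTC-AM dye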

[8] = inhibitors of larval lipid processing in zebrafish, primary screen, whole organism, PED6 fluorescence, gall bladder and intestine (AID 686;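 active means a full or partial loss of lipid-probe fluorescence in the fish gall bladder, intestine or both, judged by eye; inactive means no fluorescence loss, or compound toxic to the fish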;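 further: larvae 5 to 7 days old with five fish per well; signal comes from phospholipase A2 cleavage of quenched PED6 carried via bile; overnight exposure to compound and PED6 before scoring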); conditions: Zebrafish larvae PED6 lipid processing, fluorescence scoring; screened at 20 µM (by protocol)
In short: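 Doses: 20 µM single dose. Test system: live zebrafish larvae aged 5-7 days, whole organism. Quantity: five larvae per well. Measured by: By-eye fluorescence microscopy. Reagent: ingested quenched lipid PED6 at 100 nM. Read-out: visual per-well fluorescence inhibition score. Times: overnight exposure of larvae to compound plus PED6.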

[9] = loss of swimming-algae plug formation – whole organism, Chlamydomonas reinhardtii, WT vs cilia-less mutant, absorbance, 96-well, primary screen (AID 463189;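 active means inhibition at or above 50% relative to wild type and mutant plate controls; inactive means inhibition below 50%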;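 further: 0% = wild type cc124 cells in DMSO and 100% = ciliumless bld1 mutant cells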); conditions: Chlamydomonas reinhardtii gravitaxis, OD600 absorbance, 2 days; at 10 µM; stronger effect = higher value
[10] = measured here: cell density z-score
[11] = measured here: nuclear c-Myc green intensity z-score
[12] = measured here: nuclear pErk red intensity z-score, stronger effect = higher value

Structure (SMILES)	cell count [1]	inhibition [1]	inhibition [2]	nuclei count [2] [%]	z-score [3, 10]	z-score [3, 11]	z-score [3, 12]	inhibition [4]	fluorescence slope [5]	NADPH fluorescence slope [6]	fluorescence slope [7]	outcome [8]	inhibition [9]
COc1cc(N2CCCC2)c(OC)cc1/C=c1/sc2nc3ccccc3n2c1=O	499	-8.5% (inactive)	-137% (inactive)	155	-1.29	0.0669	-0.774	39.3% (inactive)	-0.438 (inactive)	-3.3e-05 (inactive)	0.00712 (inactive)	inactive	3.75% (inactive)
CCSc1nnc(NC(=O)NCC(F)(F)F)s1	580	-4.9% (inactive)	31.5% (inactive)	96.4	1.02	-0.999	-0.913	9.07% (inactive)	-0.469 (inactive)	-3.9e-05 (inactive)	0.00649 (inactive)	inactive	-11.4% (inactive)
CCN(CC)CCN1C(=O)c2ccccc2NC1c1cc(OC)c(OC)c(OC)c1 (stereo unspecified)	672	-13.1% (inactive)	57.5% (inactive)	132	0.00511	-1.27	1.11	3.49% (inactive)	-0.0732 (inactive)	-1.4e-05 (inactive)	0.00441 (inactive)	inactive	16.2% (inactive)
CCOC(=O)c1c(N)sc(=S)c2c1CCC2	618	-6.2% (inactive)	-92.1% (inactive)	139	0.668	-0.746	-1.03	-11.4% (inactive)	-0.467 (inactive)	-0.000294 (inactive)	0.00293 (inactive)	inactive	15% (inactive)
COC(=O)c1sc(NC(=O)c2oc3ccccc3c2C)nc1C	594	-0.2% (inactive)	-146% (inactive)	150	0.222	-0.561	-0.214	25.8% (inactive)	-0.269 (inactive)	-4e-05 (inactive)	0.00832 (inactive)	inactive	-10.3% (inactive)
CC12CN3CC(C)(CN(C1)C3c1ccc(Cl)cc1Cl)C2O (stereo unspecified)	486	-4% (inactive)	-90.6% (inactive)	121	-2.88	1.19	-1.32	-0.584% (inactive)	-0.52 (inactive)	-6.5e-05 (inactive)	0.0049 (inactive)	inactive	-8.3% (inactive)
CCCc1nc(N2CCCC2)c(C#N)c2c1CCCC2	605	-1.2% (inactive)	-118% (inactive)	141	-1.08	0.0644	-0.444	-5.81% (inactive)	-0.448 (inactive)	-9.6e-05 (inactive)	0.00554 (inactive)	inactive	4.3% (inactive)
O=C1CC(c2ccccc2)n2nc(NS(=O)(=O)c3ccccc3)nc2N1 (stereo unspecified)	363	-12.1% (inactive)	-108% (inactive)	114	1.38	-0.224	-0.593	14.4% (inactive)	-0.486 (inactive)	-2.9e-05 (inactive)	0.00519 (inactive)	inactive	-8.7% (inactive)
Cn1c(=O)c2c(nc(Br)n2CCSc2nc3ccccc3o2)n(C)c1=O	608	-8.8% (inactive)	32.7% (inactive)	175	-0.0761	0.135	-1.22	17.4% (inactive)	-0.346 (inactive)	-7e-06 (inactive)	0.00576 (inactive)	inactive	45.2% (inactive)
CCc1c(C)c2cc(Cl)c(O)c(CN3CCCCC3)c2oc1=O	634	-3.5% (inactive)	6.3% (inactive)	174	0.309	0.0643	-0.532	-10.6% (inactive)	-0.0112 (inactive)	-2.8e-08 (inactive)	0.00604 (inactive)	inactive	-1.88% (inactive)
CCc1nc(NC2CCCCC2)c(C#N)c2c1COC(C)(C)C2	573	-9.3% (inactive)	-95.5% (inactive)	153	0.843	-0.37	-0.579	29.5% (inactive)	-0.475 (inactive)	-2.5e-05 (inactive)	0.00603 (inactive)	inactive; toxic	-1.73% (inactive)
C=C(C)CSc1nnc2n(C)c(=O)c3c4c(sc3n12)CCC4	334	8.5% (inactive)	-1.8% (inactive)	118	1.02	-0.186	-0.897	15.4% (inactive)	-0.438 (inactive)	-0.000119 (inactive)	0.00483 (inactive)	inactive	41.8% (inactive)
Cc1cc2c(c(=O)o1)C(CC(C)C)C(C#N)=C(N)O2 (stereo unspecified)	703	2% (inactive)	-144% (inactive)	167	-0.228	-0.296	-0.119	-1.12% (inactive)	-0.436 (inactive)	-5.8e-05 (inactive)	0.00457 (inactive)	inactive	3.4% (inactive)
CC(C)(C)NC(=O)/C=N/O	637	-13.4% (inactive)	-71.6% (inactive)	166	-0.0727	-0.26	0.222	1.63% (inactive)	-0.466 (inactive)	-3.8e-05 (inactive)	0.00655 (inactive)	inactive	25.5% (inactive)
CC(=O)[C@H]1[C@@H]2C(=O)N(c3cccc(Cl)c3)C(=O)[C@@H]2[C@H]2c3ccccc3C=CN21	652	0% (inactive)	5.3% (inactive)	144	0.229	0.26	-0.893	-2.47% (inactive)	-0.495 (inactive)	-3.6e-05 (inactive)	0.00696 (inactive)	inactive	18.1% (inactive)
CCN(CC)CCCN1C(=O)C(=O)/C(=C(/O)c2ccc3c(c2)CC(C)O3)C1c1cccnc1 (stereo unspecified)	574	-10.8% (inactive)	68% (inactive)	83.2	-1.33	0.323	0.536	6.04% (inactive)	-0.502 (inactive)	-2.4e-05 (inactive)	0.00627 (inactive)	inactive	13.2% (inactive)
N#Cc1c(N)nc(SCC(=O)NCc2ccc3c(c2)OCO3)c(C#N)c1-c1cccs1	577	-0.3% (inactive)	53.2% (inactive)	115	0.98	1.31	-0.212	6.04% (inactive)	-0.493 (inactive)	-6.7e-05 (inactive)	0.00636 (inactive)	inactive	-14% (inactive)
N#Cc1nc(-c2ccc(F)cc2)oc1N1CCCC1	706	-7.6% (inactive)	24.6% (inactive)	148	1.01	1.06	0.859	9.07% (inactive)	-0.348 (inactive)	-9.4e-06 (inactive)	0.0076 (inactive)	inactive	-3.17% (inactive)
COc1ccc(CC(=O)n2c(CC#N)nc3ccccc32)cc1OC	598	-10.9% (inactive)	-32.4% (inactive)	112	-0.393	-2.03	0.813	-0.233% (inactive)	-0.465 (inactive)	-3.6e-05 (inactive)	0.00563 (inactive)	inactive	9.22% (inactive)
CCOC(=O)C(O)(C1C(=O)CC(C)(C)CC1=O)C(F)(F)F (stereo unspecified)	681	-12.6% (inactive)	-174% (inactive)	160	-0.979	0.326	3.57	-9.53% (inactive)	-0.44 (inactive)	-4.6e-05 (inactive)	0.00523 (inactive)	inactive	3.71% (inactive)
Cc1ccc(C(=O)C2=C(O)C(=O)N(CCN3CCOCC3)C2c2ccccn2)o1 (stereo unspecified)	403	1.7% (inactive)	-75.7% (inactive)	147	-0.208	-0.969	-0.257	-0.608% (inactive)	-0.474 (inactive)	-0.0001 (inactive)	0.00402 (inactive)	inactive	-7.55% (inactive)
CC(C)CNC(=O)c1c(N)n(/N=C/c2cccnc2)c2nc3ccccc3nc12	412	-2.8% (inactive)	-18% (inactive)	105	1.93	-1.56	-0.113	17.7% (inactive)	-0.347 (inactive)	4.3e-06 (inactive)	0.00594 (inactive)	inactive	35.6% (inactive)
CN(C)c1nc(OCCNC(=O)Nc2ccccc2)nc(N(C)C)n1	519	-7.6% (inactive)	-47.8% (inactive)	104	0.724	-0.537	-0.187	5.42% (inactive)	-0.522 (inactive)	5.3e-05 (inactive)	0.00455 (inactive)	inactive	36.3% (inactive)
Cc1ccc2[nH]c3c(c2c1)CN(C(=O)CN1CC(C)OC(C)C1)CC3 (stereo unspecified)	409	-6.9% (inactive)	-299% (inactive)	169	1.01	0.157	-0.0941	3.42% (inactive)	-0.466 (inactive)	-0.000107 (inactive)	0.00334 (inactive)	inactive	26.6% (inactive)
CCOC(=O)C1CCCN(c2nc3ccccc3nc2C(C#N)C(=O)OC(C)COC)C1 (stereo unspecified)	683	-5.4% (inactive)	-63% (inactive)	204	-1	0.049	0.811	-5.81% (inactive)	-0.495 (inactive)	-0.000103 (inactive)	0.00181 (inactive)	inactive	23.6% (inactive)
CC1(C(=O)CSc2ncn[nH]2)CCC(=O)O1 (stereo unspecified)	643	19.2% (inactive)	21.4% (inactive)	93.2	-1.6	1.61	0.596	7.21% (inactive)	-0.544 (inactive)	-5.7e-05 (inactive)	0.00624 (inactive)	inactive	29.1% (inactive)
Cc1sc(-n2c(C)ccc2C)c(C#N)c1C	411	-2% (inactive)	-11.7% (inactive)	144	-1.09	-0.0847	1.07	7.73% (inactive)	-0.505 (inactive)	-9.6e-05 (inactive)	0.00469 (inactive)	inactive	-3.1% (inactive)
